# Source: PubChem (several laboratories)
# In the library only some 9.4% were active in any assay of this set; here they are far more common.
# Lmaj promast: reduces viability of Leishmania major promastigotes; resazurin fluorescence viability; 200,000 tested, 9% active; inhibition, % at 10 µM; in the data active means inhibition above about 50%;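 further: promastigotes grown with compound for 44 hours at 28 °C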
# T cruzi repl: T. cruzi replication inhibition; inhibition, % (concentration not given with the values); T. cruzi beta-gal in NIH3T3, luminescence, 90 h; 300,000 tested, 1.4% active; AID 1885;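 active means mean inhibition across valid replicates above about 55%, limit read from the data; inconclusive means mean below that limit but half or more replicates reach it; inactive means mean below it, under half of replicates reach it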;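 further: signal also drops with host cell toxicity which is not excluded here; higher percent means less beta-gal luminescence so fewer parasites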
#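 Assay system: NIH/3T3 fibroblasts plus reporter T. cruzi. Amount: NIH/3T3 cells, 5,000 per well. Buffer or medium: DMEM, 2% fetal bovine serum. Doses: compound pinned at 50 nL/well, DMSO. Schedule: ≥90 h infection period, 3 h prior cell attachment. Signal: luminescent β-galactosidase signal after 60 min lysis. Read-out: parasite load inhibition, %.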
# SKKanGAS inh: SKKanGAS growth inhibition; inhibition, % at 7.5 µM; 300,000 tested, 1.3% active; AID 1662; S. pyogenes SKKanGAS, kanamycin growth, BacTiter-Glo, 6 h;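 active means mean replicate score, as percent of positive control median, at least 50; inconclusive means mean below 50 but one replicate at or above 50; inactive means mean and every replicate below 50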;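 further: strain carries kanamycin resistance gene driven by streptokinase promoter and grows in 40 µg/ml kanamycin; loss of luminescence reflects streptokinase promoter inhibition or plain growth inhibition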
# Beta cell apopt: blocks beta cell apoptosis; INS-1E cytokine-induced death, ATP luminescence, 48 h; percent of positive-control rescue, neutral wells zero; 300,000 tested, 0.8% active; AID 435005; protection from apoptosis, % (concentration not given with the values);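 active means Every replicate reaches about 75%, or at least half do and their mean reaches it too, limit read from the data; inconclusive means At least half of replicates reach the limit but their mean does not; inactive means Under half of replicates reach the limit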;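 further: higher means more ATP so stronger rescue from cytokine killing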
# CSC inhib: cancer stem cell inhibition | 300,000 tested, 1.1% active | cancer stem cell-like cells viability, luminescence | inhibition, % at 7.5 µM | AID 2717; in the data active means inhibition above about 75%; inconclusive means no clear call, values can overlap the other calls; tested in HMLE shEcad cells
# Mdm2 MdmX PPI: inhibitors of human Mdm2/MdmX interaction. O15151+Q00987. SaOS-2 split-luciferase Mdm2/MdmX complementation, luminescence. inhibition, % at 8 µM. 330,000 tested, 3% active. AID 485346;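 active means inhibition of at least 50% at 8 µM in the primary screen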
# Hits are given with their value; – = inactive; ? = inconclusive; · = no result shown.
SMILES,Lmaj promast,T cruzi repl,SKKanGAS inh,Beta cell apopt,CSC inhib,Mdm2 MdmX PPI
COc1ccc(CCNC(=O)CSc2nc3ncccc3[nH]2)c(OC)c1,·,–,–,–,–,–
Cc1cc(OCCCCCn2ccnc2)cc(C)c1Cl,99,–,–,–,–,–
C=CCn1c(=N)n(CC(=O)c2ccc(Br)s2)c2ccccc21,97,–,–,–,–,–
CC1(C)C2([N+](=O)[O-])CN3CC1([N+](=O)[O-])CN(C2)C3c1ccc(O)c(O)c1 (stereo unspecified),·,–,–,–,–,–
COc1ccccc1NC(=O)C(C)N1CCN(C/C=C/c2ccccc2)CC1 (stereo unspecified),84,–,–,–,–,–
Cc1cc(NC(=O)CCSc2ccccc2)no1,–,·,·,–,–,–
Cc1nnc(SCC2=C(C(=O)O)N3C(=O)C(NC(=O)c4cccc(F)c4F)C3SC2)s1 (stereo unspecified),–,–,120,–,·,–
Cc1ccc(NCC(=O)N/N=C\c2ccc([N+](=O)[O-])o2)cc1,100.1,–,–,–,–,–
CN(CC(=O)Nc1ccc(F)cc1)C(=O)Cn1cnc2ccc(Cl)cc2c1=O,·,·,·,–,·,–
CCNC(=O)NC(=O)C(C)Oc1ccc(Br)cc1Br (stereo unspecified),–,–,–,–,–,–
Cc1cc(C)c2nc(N3CCCC(C(=O)N4CCN(c5ncccn5)CC4)C3)sc2c1 (stereo unspecified),–,–,–,–,75,–
CC1=C(C(=O)Nc2ccccc2C(=O)N2CCC(C)CC2)SCCO1,·,–,–,–,–,–
CCO[C@H]1OC(C(=O)O)=C[C@@H](c2ccccc2)[C@@H]1CCCO,·,–,–,–,–,–
CCN1CCN(CC(=O)N2CCCC(C(=O)c3ccc(Oc4ccccc4)cc3)C2)CC1 (stereo unspecified),–,71.9,–,–,–,–
COc1ccc(CSC2=NCCN2)cc1Br,·,–,–,–,–,–
O=C(c1ccc(N2CCCCC2)c([N+](=O)[O-])c1)N1CCOCC1,–,–,–,–,–,–
CSCCC(NC(=O)c1cccc([N+](=O)[O-])c1)c1nc2ccccc2[nH]1 (stereo unspecified),–,–,–,–,–,–
O=C(O)c1ccc(N2C(=O)c3[nH]nc(-c4ccccc4)c3C2c2ccccc2)cc1 (stereo unspecified),–,–,–,–,–,–
CC(=O)Cc1cc(O)c2ccccc2c1OC(=O)c1ccc(Br)cc1,·,–,–,108,–,–
CC(C(=O)NCCCc1ccccc1)n1cccc1C(=O)c1ccccc1 (stereo unspecified),·,–,–,–,–,–
CCOc1ccc(N(CC(=O)Nc2cccc(N(C)S(C)(=O)=O)c2)S(=O)(=O)c2ccccc2)cc1,55,–,–,–,–,–
COc1ccc2[nH]c3c(c2c1)CCn1c-3nc2ccccc2c1=O,–,·,·,–,·,–
O=C(NC1CCN(C(=O)N2c3ccccc3Sc3ccccc32)CC1)c1ccccc1Cl,95,–,–,–,–,–
CCCC(Oc1ccc(Br)cc1)c1nc2c3cc(OC)c(OC)cc3nc(=S)n2[nH]1 (stereo unspecified),96.8,–,100.1,–,·,–
O=C(COc1ccc(Cl)cc1)NCCCn1ccnc1,–,–,–,–,–,–
SMILES,Lmaj promast,T cruzi repl,SKKanGAS inh,Beta cell apopt,CSC inhib,Mdm2 MdmX PPI
Cc1ccc(O)c(NC(=S)NC(=O)/C=C/c2ccccc2)c1,·,–,–,–,–,–
O=C(COc1ccc(Cl)cc1)NC1=NN(c2ccccc2)C(=O)C1,–,–,62,–,–,–
Nc1cc(=O)[nH]c(SCc2cccc(Cl)c2)n1,–,·,·,–,–,–
COc1ccc(N2CCN(c3c(S(=O)(=O)c4ccccc4)cnc4ccc(OC)cc34)CC2)cc1,60.9,–,–,–,–,–
Cc1ccc(C)c2[nH]c(=O)c(C(c3nnnn3CCc3ccccc3)N3CCOCC3)cc12 (stereo unspecified),100.1,–,–,–,–,–
CC1CCc2c(sc3nc(C4CC4)nc(N4CCN(C(=O)c5ccco5)CC4)c23)C1 (stereo unspecified),–,–,57.7,98.1,–,–
O=C(NC1CCCC1)c1cc(COc2ccc3ncccc3c2)on1,·,–,–,104,–,–
O=C(OCC(=O)N1N=C(c2ccc(Cl)cc2)CC1c1ccco1)c1ccco1 (stereo unspecified),–,–,–,–,–,–
O=C(CN1CCN(S(=O)(=O)c2ccc(Br)cc2)CC1)N/N=C/c1ccc(Cl)c([N+](=O)[O-])c1,–,–,–,–,–,–
COc1ccccc1NC(=S)N(CCCN(C)C)Cc1cc2cc3c(cc2[nH]c1=O)OCO3,–,–,–,–,–,–
COC(=O)c1ccc(/C=C(\C#N)C(=O)NC(C)c2ccccc2)cc1 (stereo unspecified),99,–,–,–,–,–
CCNCC(=O)N1c2ccccc2CCc2ccc(NC(=O)OC(C)C)cc21,·,–,–,–,–,–
O=[N+]([O-])c1ccc(SCCO)nc1SCCO,·,–,–,–,–,–
COC(=O)/C(=C/c1ccco1)NC(=O)c1ccco1,79.9,–,–,–,–,–
C#Cc1ccc([C@@H]2C=C(C(=O)N3CCN(Cc4ccc5c(c4)OCO5)CC3)O[C@H](OCC)[C@H]2CCCO)cc1,–,–,–,–,–,–
Cc1csc2ncnc(NC3CCN(Cc4ccccc4)CC3)c12,·,–,–,107,–,–
Cc1ncc([N+](=O)[O-])n1Cc1ccc(Cl)cc1,82.6,–,–,–,–,–
CCOc1cc(/C=C/C(=O)c2ccc(O)cc2)ccc1OCC(=O)N(C)C,–,–,–,–,–,–
CCn1c(C)c(C)c2cc(C(=O)Nc3cccc(Cl)c3)ccc21,62,–,–,–,81,–
Nc1ccc(C(=O)N2CCN(S(=O)(=O)/C=C/c3ccccc3)CC2)cc1[N+](=O)[O-],·,–,–,–,–,–
COc1ccc(C2(O)CCN(C(=O)Cc3cccnc3)CC2)cc1,–,–,–,–,–,–
COc1ccc(C(=O)C(C)N(C(=O)c2ccc(Cl)cc2Cl)N2C(=O)C3C4C=CC(C4)C3C2=O)cc1 (stereo unspecified),90,–,–,–,–,–
CC(C)N(C(=O)CS(=O)(=O)c1ccc(Cl)c(Cl)c1)C(C)C,85,–,–,–,–,–
COc1ccc2cc(CN(C(=O)Nc3ccccc3OC)C3CCCC3)c(=O)[nH]c2c1,53,–,–,–,–,–
COc1ccc(CCNC(=O)COC(=O)C23CC4CC(CC(Br)(C4)C2)C3)cc1,56,–,–,·,·,–
SMILES,Lmaj promast,T cruzi repl,SKKanGAS inh,Beta cell apopt,CSC inhib,Mdm2 MdmX PPI
O=C(CCCCCNc1nc(=S)[nH]c2ccccc12)N1CCN(c2ccccn2)CC1,57,–,–,–,–,–
Cc1ccc(C(=O)O)cc1NCc1ccncc1,·,–,–,–,–,–
CCCCOC(=O)C1=C(C)Nc2ncnn2C1c1ccc(OC)c(OC)c1 (stereo unspecified),75,–,–,–,–,–
CCc1cccc(C)c1NC(=O)CO/N=C(\C)c1cc2ccccc2o1,70.2,–,–,–,–,–
Cc1ccc(C)c(NC(=O)CN(C)C(=O)c2cc(-c3cccs3)nn2-c2ccccc2)c1,·,–,–,–,–,–
Cc1c(C#N)c(N=CN(C)C)c(C(=O)c2ccc(Br)cc2)n1-c1ccccc1,100,–,–,–,–,–
